“Also recorded” adds a separate entry of the source.
What was measured:
human BiP [1] = target: T1, human BiP (Homo sapiens, UniProt P11021); test: Fluorescence polarization NR peptide binding affinity; conditions: WT BiP
Procedure, shortened: (§1)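 Human BiP proteins (wild type or variant) were made as Smt3 fusions in E. coli BL21(DE3)Gold. They were purified on HisTrap, cut with Ulp1, run over a second HisTrap, then HiTrap Q and Superdex 200, and stored in 5 mM Hepes-KOH pH7.5, 10 mM KCl. Binding of NR peptide (NRLLLTG) was read by fluorescence polarization across serial protein dilutions. Kd was fitted from binding curves; standard errors come from at least 6 assays on more than two protein purifications.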

BiP R532E = BiP R532E (Homo sapiens, UniProt P11021, R532E); test: Fluorescence anisotropy NR peptide binding affinity; conditions: WT BiP as control
Sequence of BiP R532E (P11021 19-654 R532E): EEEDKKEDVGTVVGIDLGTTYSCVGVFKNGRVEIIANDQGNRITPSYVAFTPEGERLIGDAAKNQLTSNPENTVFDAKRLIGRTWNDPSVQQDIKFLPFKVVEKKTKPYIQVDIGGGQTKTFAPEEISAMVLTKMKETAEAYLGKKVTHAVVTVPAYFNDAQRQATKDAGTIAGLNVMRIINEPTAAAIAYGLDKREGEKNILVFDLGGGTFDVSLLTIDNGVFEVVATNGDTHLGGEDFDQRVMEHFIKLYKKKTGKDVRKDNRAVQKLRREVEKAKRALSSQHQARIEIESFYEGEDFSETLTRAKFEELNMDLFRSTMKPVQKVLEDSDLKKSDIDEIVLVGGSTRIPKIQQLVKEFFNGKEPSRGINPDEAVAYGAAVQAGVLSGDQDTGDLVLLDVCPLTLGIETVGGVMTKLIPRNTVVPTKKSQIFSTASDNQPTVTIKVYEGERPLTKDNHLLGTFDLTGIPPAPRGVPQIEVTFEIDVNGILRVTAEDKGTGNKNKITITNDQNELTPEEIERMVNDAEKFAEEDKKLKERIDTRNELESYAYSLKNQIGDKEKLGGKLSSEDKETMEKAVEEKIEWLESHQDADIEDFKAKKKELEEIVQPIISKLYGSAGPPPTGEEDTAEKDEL
Procedure, shortened: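 BiP wild type and mutants were expressed in E. coli BL21(DE3)Gold as Smt3 fusions. Purification was by HisTrap, Ulp1 tag removal, a second HisTrap, HiTrap Q and Superdex 200. Fluorescence polarization/anisotropy binding of NR peptide (NRLLLTG) was measured with serial dilutions of protein, in the presence of ADP or ATP. Kd was calculated from the binding data.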

BiP-PP (G486P/G493P) [2] = target: T2, BiP-PP (G486P/G493P) (Homo sapiens, UniProt P11021, G486P/G493P); test: Fluorescence anisotropy peptide substrate binding kinetics; conditions: F-NR peptide
T2 sequence (P11021 25-654 G486P/G493P limits assumed): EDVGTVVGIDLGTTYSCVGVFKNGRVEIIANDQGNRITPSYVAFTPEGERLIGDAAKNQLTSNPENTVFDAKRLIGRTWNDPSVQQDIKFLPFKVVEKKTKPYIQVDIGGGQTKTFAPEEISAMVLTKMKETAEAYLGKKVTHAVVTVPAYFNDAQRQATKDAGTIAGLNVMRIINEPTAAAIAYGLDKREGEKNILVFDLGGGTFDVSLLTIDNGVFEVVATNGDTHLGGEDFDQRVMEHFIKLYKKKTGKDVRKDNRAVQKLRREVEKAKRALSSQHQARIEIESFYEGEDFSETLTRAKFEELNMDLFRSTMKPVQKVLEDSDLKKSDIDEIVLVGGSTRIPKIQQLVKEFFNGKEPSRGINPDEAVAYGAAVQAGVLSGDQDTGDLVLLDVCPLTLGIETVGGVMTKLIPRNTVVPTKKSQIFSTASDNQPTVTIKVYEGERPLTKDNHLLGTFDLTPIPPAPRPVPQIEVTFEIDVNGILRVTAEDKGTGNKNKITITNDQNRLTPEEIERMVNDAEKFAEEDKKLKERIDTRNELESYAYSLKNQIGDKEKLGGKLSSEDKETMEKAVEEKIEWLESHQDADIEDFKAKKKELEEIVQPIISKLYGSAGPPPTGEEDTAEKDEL

isolated SBD of BiP = test: Fluorescence polarization NR peptide binding affinity; design: species or system human; conditions: isolated SBD vs full-length BiP
Procedure, shortened: as §1

human BiP [3] = target: T1, human BiP; test: Fluorescence anisotropy peptide substrate binding kinetics
BiP-PP = test: Single-turnover ATPase assay; format: biochemical, human; conditions: single turn-over
BiP-T229A = test: Fluorescence polarization NR peptide binding; design: species or system human; conditions: effect of ATP, WT BiP as positive control
Procedure, shortened: as §1

BiP SBD-Tev-NR = test: Fluorescence polarization NR peptide binding; design: species or system human; conditions: SBD with covalently linked NR peptide; WT BiP SBD as positive control
Procedure, shortened: as §1

BiP-L3,4′ = test: Fluorescence polarization NR peptide binding; design: species or system human; conditions: L3,4′ modification (TASDNQP→VGG); WT BiP as positive control
Procedure, shortened: as §1

BiP-PP (G486P/G493P) [4] = target: T2, BiP-PP (G486P/G493P); test: Fluorescence polarization peptide binding affinity
[5] = target: F-NR peptide (labelled NR peptide, sequence NRLLLTG); test: fluorescence polarisation
[6] = target: T3, BiP SBD-L3,4′ (residues 418-636), the SBD part of SBD-L3,4′-Tev-NR (human, UniProt P11021 418-636, L3,4′ (TASDNQP→VGG)); test: crystal structure
T3 sequence (looked up): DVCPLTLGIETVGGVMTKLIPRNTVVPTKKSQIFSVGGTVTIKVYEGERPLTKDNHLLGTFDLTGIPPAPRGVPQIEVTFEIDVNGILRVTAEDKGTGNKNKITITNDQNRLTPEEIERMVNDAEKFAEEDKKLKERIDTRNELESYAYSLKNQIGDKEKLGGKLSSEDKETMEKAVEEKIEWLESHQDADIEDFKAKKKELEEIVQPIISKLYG

BiP [7] = test: Single-turnover ATPase assay; format: biochemical, human
[8] = system: DnaK-PP (DnaK-G461P/G468P); test: Single-turnover ATPase assay; format: biochemical, E. coli
BiP [9] = conditions: ref Marcinowski et al., 2011; cited from earlier work

T1 sequence (P11021 19-654): as the sequence (P11021 19-654 R532E) above, with E514R counted along it

With NRLLLTG [NR peptide] the “binding affinity in the presence of ADP” value (human BiP [1]; +ADP) was “binding affinity is high”, the “affinity for NR peptide in the presence of ATP” value (human BiP [1]; +ATP) was “drastically reduced the affinity” and the NR peptide binding (human BiP [1]; fluorescence polarization, serial dilutions of BiP) was “binds NR peptide through its SBD and in an ATP-sensitive manner; also recorded: good affinity”. For the same molecule, the “affinity for NR peptide in the presence of ADP” value (BiP R532E; +ADP) was “normal affinity”, the “affinity for NR peptide in the presence of ATP” value (BiP R532E; +ATP) was “higher than that of WT BiP” and the “binding kinetics in the presence of ADP” value (BiP-PP (G486P/G493P) [2]) was “fast binding kinetics”. The “affinity of isolated SBD for NR peptide” value (isolated SBD of BiP) was “affinity comparable to full-length BiP”, the “binding kinetics, both on and off rates, relative to DnaK” value (human BiP [3]; BiP vs DnaK, Fig. S1a,b) was “much slower than those of DnaK” and the “binding kinetics in the presence of ADP” value (human BiP [3]; WT BiP, +ADP, F-NR peptide) was “binding kinetics are slow”. For the same molecule, the “binding kinetics in the presence of ATP” value (human BiP [3]; WT BiP, +ATP, F-NR peptide) was “fast binding kinetics”, the “stimulation of ATPase activity by NR peptide” value (BiP-PP) was “failed to stimulate the ATPase activity; also recorded: little appreciable stimulation” and the “NR peptide binding / affinity, ATP sensitivity” value (BiP-T229A) was “binds NR peptide in an ATP-sensitive manner like that of WT BiP; also recorded: significantly reduced affinity for NR peptide in the presence of ATP”. For the same molecule, the “binding of free NR peptide” value (BiP SBD-Tev-NR) was “Neither BiP SBD-Tev–NR nor SBD-L3,4′-Tev-NR showed appreciable binding; also recorded: completely blocks the binding of free NR peptide”, the “affinity for NR peptide / NR peptide binding” value (BiP-L3,4′) was “drastically compromised the NR peptide binding; also recorded: drastically reduced affinity” and the “affinity for NR peptide in the presence of ADP” value (BiP-PP (G486P/G493P) [4]) was “reduced affinity”.

With “human BiP (binding immunoglobulin protein), wild type (from UniProt P11021 19-654) (natural protein)” the Kd relative to that of DnaK [5] was 2 times lower.

NRLLLTG [NR peptide (sequence NRLLLTG), unlabelled]: binds [6].

B1: DnaJ: an Hsp40 co-chaperone for DnaK and founding representative of the class I Hsp40s (protein)
chain: MAKQDYYEILGVSKTAEEREIRKAYKRLAMKYHPDRNQGDKEAEAKFKEIKEAYEVLTDSQKRAAYDQYGHAAFEQGGMGGGGFGGGADFSDIFGDVFGDIFGGGRGRQRAARGADLRYNMELTLEEAVRGVTKEIRIPTLEECDVCHGSGAKPGTQPQTCPTCHGSGQVQMRQGFFAVQQTCPHCQGRGTLIKDPCNKCHGHGRVERSKTLSVKIPAGVDTGDRIRLAGEGEAGEHGAPAGDLYVQVQVKQHPIFEREGNNLYCEVPINFAMAALGGEIEVPTLDGRVKLKVPGETQTGKLFRMRGKGVKSVRGGAQGDLLCRVVVETPVGLNERQKQLLQELQESFGGPTGEHNSPRSKSFFDGVKKFFDDLTR
In the case of B1, the “stimulation of ATPase activity by DnaJ” value (BiP [7]; compared with ERdj3) is reported as “stimulated BiP although to less extend as ERdj3”, the “fold of stimulation of ATPase rate by DnaJ” value (DnaK; DnaJ at 0.4 μM, intrinsic ATPase activity set as 1) is reported as roughly 60 fold and the “stimulation of ATPase activity by DnaJ” value (BiP-PP) is reported as “Neither ERdj3 (d) nor DnaJ (f) showed appreciable stimulation; also recorded: failed to stimulate BiP-PP appreciably”. For the same molecule, the “stimulation of ATPase rate by DnaJ relative to WT DnaK” value ([8]; DnaK-PP vs WT DnaK) was “about two thirds of that of WT” and the “stimulation of ATPase activity by DnaJ” value ([8]; DnaK-PP, single turn-over) was “significant stimulation; also recorded: stimulates the ATPase rate of DnaK-PP drastically; also recorded: stimulated DnaK-PP significantly”.

B2: ERdj3: an abundant class I Hsp40 in ER, proposed to be an Hsp40 for BiP (protein)
chain: GRDFYKILGVPRSASIKDIKKAYRKLALQLHPDRNPDDPQAQEKFQDLGAAYEVLSDSEKRKQYDTYGEEGLKDGHQSSHGDIFSHFFGDFGFMFGGTPRQQDRNIPRGSDIIVDLEVTLEEVYAGNFVEVVRNKPVARQAPGKRKCNCRQEMRTTQLGPGRFQMTQEVVCDECPNVKLVNEERTLEVEIEPGVRDGMEYPFIGEGEPHVDGEPGDLRFRIKVVKHPIFERRGDDLYTNVTISLVESLVGFEMDITHLDGHKVHISRDKITRPGAKLWKKGEGLPNFDNNNIKGSLIITFDVDFPKEQLTEEAREGIKQLLKQGSVQKVYNGLQGY
For B2, the “interaction of ERdj3 with BiP in the presence of ADP” value (BiP [9]) is given as “significant interaction with BiP in the presence of ADP”, the “fold of stimulation of ATPase activity by ERdj3” value (BiP [7]; ERdj3 at 4 μM, intrinsic ATPase activity set as 1) is given as “more than 20 fold” and the “stimulation of ATPase activity by ERdj3” value (DnaK; single turn-over) is given as “stimulated DnaK’s ATPase activity robustly”. For the same molecule, the “stimulation of ATPase activity by ERdj3” value (BiP-PP) was “Neither ERdj3 (d) nor DnaJ (f) showed appreciable stimulation; also recorded: failed to show any appreciable stimulation” and the “stimulation of ATPase activity by ERdj3” value ([8]; DnaK-PP, single turn-over) was “significant stimulation; also recorded: significant stimulation on DnaK-PP although to less extend than that of DnaJ; also recorded: stimulated DnaK-PP significantly”.
